For orientation: EC50 means the concentration that produces a half-maximal response. For orientation: EC90 means the point of the concentration-response curve where the effect stands at 90%. A word on the Papp A→B: it is the apparent permeability from the apical to the basolateral side of a cell layer. The Papp B→A is the apparent permeability from the basolateral to the apical side of a cell layer.

Series [1] concerns Trypanosoma brucei. Description: Antitrypanosomal activity against blood stream form of Trypanosoma brucei 221a variant assessed as parasite growth inhibition measured after 48 hrs by resazurin dye based fluorescence analysis. It counts as functional, organism-based. The settings on record: for EC50: 48 h; for EC90: time 48 hrs. A digest of the protocol: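 Bloodstream-form T. b. brucei 221a (MiTat1.2a) in modified Iscove's medium at 37 °C, started at 2.5×10^4 mL^-1 with a concentration range. After 48 h, resazurin was added for a further 16 h. Fluorescence read at ex 545/em 590 nm. EC50 and EC90 taken from three independent replicates.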
In general terms: Alamar Blue is a resazurin reagent that responds to reducing activity.

The nature of series [2]: Cytotoxicity against rat L6 cells assessed as cell growth inhibition incubated for 6 days by resazurin dye based assay. It counts as toxicity. A digest of the protocol: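 Rat L6 myoblasts seeded at 1×10⁴ mL⁻¹ in RPMI-1640 with a range of compound concentrations, 6 days at 37 °C; resazurin added, 6 h further, fluorescence ex 545/em 590 nm.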
A short description of series [3]: Selectivity index, ratio of EC50 for cytotoxicity against rat L6 cells to EC50 for antitrypanosomal activity against bloodstream form of Trypanosoma brucei brucei 221a variant. In kind it is toxicity, cell-based. Particulars: read-out: Ratio EC50. In outline: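 L6 rat myoblasts seeded at 1×10^4 mL^-1 in RPMI-1640 with a compound concentration range for 6 days at 37 °C. Resazurin added for 6 h, then fluorescence read.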

A short description of series [4]: Apparent permeability across apical to basolateral side in MDCK-MDR1 cells at 10 uM measured for 60 mins by LC-MS/MS analysis. It counts as ADME, cell-based, Canis lupus familiaris. The settings on record: dog. In outline: (§1)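 MDCKII-hMDR1 monolayers on inserts, compound 10 μM (1% DMSO) in duplicate, 60 min at 37 °C, bidirectional, with and without elacridar 2 μM. Amprenavir as P-gp control, Lucifer yellow for monolayer integrity; compound quantified by LC–MS/MS.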

Series [5] can be described thus: Efflux ratio of apparent permeability across basolateral to apical side over apical to basolateral side in MDCK-MDR1 cells at 10 uM measured for 60 mins by LC-MS/MS analysis. It counts as ADME, cell-based, Canis lupus familiaris. Particulars: dog, mdck-mdr1, 1 h. In outline:
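MDCKII cells overexpressing human MDR1 (P-glycoprotein) grown as monolayers on inserts; bidirectional transport (apical-to-basolateral and basolateral-to-apical) of 10 μM compound (1% DMSO) at 37 °C for 60 min, in duplicate, with and without P-gp inhibitor elacridar (2 μM). Monolayer integrity checked with Lucifer yellow; amprenavir as P-gp control. Compound quantified by LC–MS/MS; efflux ratio = BA Papp/AB Papp.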

Series [6] can be described thus: Apparent permeability across basolateral to apical side in MDCK-MDR1 cells at 10 uM measured for 60 mins by LC-MS/MS analysis. Particulars: dog, MDCK-MDR1. In kind it is ADME, cell-based, Canis lupus familiaris. In outline:
as §1

The nature of series [7]: Metabolic stability in mouse liver microsomes assessed as half life at 1 uM measured upto 60 mins in presence of NADPH by LC-MS/MS analysis. In kind it is ADME, Microsome. Particulars: 1 h. For orientation: Liver microsomes are vesicles of endoplasmic reticulum, rich in cytochrome P450 enzymes.

Consider `CSc1ccc(OCc2ncc([N+](=O)[O-])n2C)cc1` [FEXINIDAZOLE], for which, in series [1], the concentration giving a half-maximal response (EC50) worked out at 2.4 µM and the 90% effect concentration (EC90) came to 4.51 µM.

`N=C(N)c1ccc2nc(CCCc3nc4ccc(C(=N)N)cc4s3)sc2c1`: the concentration giving a half-maximal response (EC50) at 6 days in series [2] was more than 160 µM. In series [1], the 50% effective concentration (EC50) was 0.34 µM and the concentration for an effect of 90% (EC90) was found to be 0.75 µM. Besides, in series [3], the selectivity ratio was more than 470.

In the case of `c1cc2nc(CCCCc3nc4ccc(C5=NCCCN5)cc4s3)sc2cc1C1=NCCCN1`, the 50% effective concentration (EC50) at 6 days in series [2] is more than 130 µM. Besides, in series [1], the concentration giving a half-maximal response (EC50) was determined as 0.19 µM and the EC90 turned out to be 0.31 µM. The selectivity ratio in series [3] was more than 680.

`c1cc2nc(CCc3nc4ccc(C5=NCCCN5)cc4s3)sc2cc1C1=NCCCN1`: the half-maximal effective concentration (EC50) at 6 days in series [2] was more than 140 µM. Further, in series [1], the concentration giving a half-maximal response (EC50) was 2.38 µM and the 90% effect concentration (EC90) was found to be 3.48 µM. Moreover, the selectivity ratio in series [3] is more than 59.

As for `c1cc2nc(CCCCc3nc4ccc(C5=NCCN5)cc4s3)sc2cc1C1=NCCN1`, the half-maximal effective concentration (EC50) at 6 days in series [2] stood at 93 µM. In addition, in series [1], the EC50 was found to be 1.14 µM and the EC90 was 1.87 µM. Further, in series [3], the selectivity ratio is 82.

Consider `CC(C)CN(C[C@@H](O)[C@H](Cc1ccccc1)NC(=O)O[C@H]1CCOC1)S(=O)(=O)c1ccc(N)cc1` [AMPRENAVIR], for which the Papp A→B at 1 h, 10 µM in series [4] came to 0.5 ×10⁻⁶ cm/s.

`N=C(N)c1ccc2nc(/C=C/c3nc4ccc(C(=N)N)cc4s3)sc2c1`: the concentration giving a half-maximal response (EC50) at 6 days in series [2] worked out at 2.48 µM. For the same compound, in series [1], the EC50 is 0.012 µM and the EC90 came to 0.022 µM. Besides, the selectivity ratio in series [3] is 210.

As for `N=C(N)c1ccc2nc(CCCCc3nc4ccc(C(=N)N)cc4s3)sc2c1`, the EC50 at 6 days in series [2] was 134 µM. Moreover, in series [1], the concentration giving a half-maximal response (EC50) is 0.063 µM and the concentration for an effect of 90% (EC90) turned out to be 0.131 µM. Further, the selectivity ratio in series [3] amounted to 2100.

Turning to `N=C(N)c1ccc2nc(CCc3nc4ccc(C(=N)N)cc4s3)sc2c1`, in series [2], the EC50 at 6 days was more than 170 µM. In addition, in series [1], the EC50 is 0.25 µM and the EC90 worked out at 0.4 µM. Besides, the selectivity ratio in series [3] was more than 680.

Consider `c1cc2nc(CCCCCCCc3nc4ccc(C5=NCCN5)cc4s3)sc2cc1C1=NCCN1`, for which, in series [2], the 50% effective concentration (EC50) at 6 days was determined as 6.85 µM. Also, in series [1], the EC50 was 1.49 µM and the concentration for an effect of 90% (EC90) came to 2.52 µM. Moreover, the selectivity ratio in series [3] came to 4.6.

In the case of `c1cc2nc(CCCCCc3nc4ccc(C5=NCCN5)cc4s3)sc2cc1C1=NCCN1`, the concentration giving a half-maximal response (EC50) at 6 days in series [2] is 93.5 µM. In series [1], the EC50 is 1.56 µM and the EC90 came out at 2.11 µM. The selectivity ratio in series [3] came out at 60.

`O=C(O)Cc1ccccc1Nc1c(Cl)cccc1Cl` [DICLOFENAC]: the Ratio in series [5] came to 0.7. Also, in series [4], the apical-to-basolateral permeability (Papp A→B) at 1 h, 10 µM was found to be 47.3 ×10⁻⁶ cm/s. For the same compound, the apparent permeability from basolateral to apical (Papp B→A) at 1 h, 10 µM in series [6] is 31.2 ×10⁻⁶ cm/s.

Turning to `C(=C\c1nc2ccc(C3=NCCN3)cc2s1)/c1nc2ccc(C3=NCCN3)cc2s1`, the EC50 at 6 days in series [2] was found to be 4.1 µM. For the same compound, in series [1], the EC50 stood at 0.19 µM and the concentration for an effect of 90% (EC90) amounted to 0.68 µM. Also, the selectivity ratio in series [3] came to 22.

Take `c1cc2nc(CCCCCCc3nc4ccc(C5=NCCN5)cc4s3)sc2cc1C1=NCCN1`: the half-maximal effective concentration (EC50) at 6 days in series [2] was 10.9 µM. Moreover, in series [1], the concentration for a half-maximal effect (EC50) came out at 0.82 µM and the 90% effect concentration (EC90) worked out at 1.88 µM. Also, the selectivity ratio in series [3] was found to be 13.

In the case of `C(=C\c1nc2ccc(C3=NCCCN3)cc2s1)/c1nc2ccc(C3=NCCCN3)cc2s1`, in series [2], the concentration for a half-maximal effect (EC50) at 6 days was 51.8 µM. In addition, in series [1], the concentration for a half-maximal effect (EC50) was determined as 0.1 µM and the EC90 was determined as 0.16 µM. Moreover, the selectivity ratio in series [3] worked out at 520.

With `c1cc2nc(CCc3nc4ccc(C5=NCCN5)cc4s3)sc2cc1C1=NCCN1`, the EC50 at 6 days in series [2] stood at 80.6 µM. For the same compound, in series [1], the EC50 came to 3.64 µM and the concentration for an effect of 90% (EC90) was determined as 7.82 µM. The selectivity ratio in series [3] is 22.

Take `c1cc2nc(CCCc3nc4ccc(C5=NCCN5)cc4s3)sc2cc1C1=NCCN1`: the EC50 at 6 days in series [2] is more than 150 µM. Moreover, in series [1], the EC50 worked out at 5.39 µM and the EC90 amounted to 9.01 µM. The selectivity ratio in series [3] was more than 28.

As for `N=C(N)c1ccc2nc(CCCCCc3nc4ccc(C(=N)N)cc4s3)sc2c1`, the EC50 at 6 days in series [2] came out at 114 µM. Besides, in series [1], the half-maximal effective concentration (EC50) came to 0.098 µM and the 90% effect concentration (EC90) turned out to be 0.145 µM. Moreover, in series [3], the selectivity ratio is 1200.

Consider `N=C(N)c1ccc2nc(CCCCCCc3nc4ccc(C(=N)N)cc4s3)sc2c1`, for which, in series [2], the concentration for a half-maximal effect (EC50) at 6 days turned out to be 42.5 µM. For the same compound, in series [1], the 50% effective concentration (EC50) came out at 0.89 µM and the concentration for an effect of 90% (EC90) was 1.52 µM. Besides, the selectivity ratio in series [3] worked out at 48.

Turning to `c1cc2nc(CCCCCCc3nc4ccc(C5=NCCCN5)cc4s3)sc2cc1C1=NCCCN1`, the EC50 at 6 days in series [2] was more than 130 µM. In series [1], the EC50 was found to be 0.028 µM and the 90% effect concentration (EC90) came to 0.056 µM. Further, the selectivity ratio in series [3] was more than 4600.

As to `Cn1c(=O)c2c(ncn2C)n(C)c1=O` [CAFFEINE], the t1/2 in series [7] is given as more than 60 min.

As to `c1cc2nc(C3CCC(c4nc5ccc(C6=NCCCN6)cc5s4)CC3)sc2cc1C1=NCCCN1` (stereo not drawn), the half-maximal effective concentration (EC50) at 6 days in series [2] was more than 130 µM. In addition, in series [1], the EC50 is 0.021 µM and the 90% effect concentration (EC90) is 0.031 µM. In addition, the selectivity ratio in series [3] was more than 6200.

In the case of `c1cc2nc(C3CCC(c4nc5ccc(C6=NCCN6)cc5s4)CC3)sc2cc1C1=NCCN1` (stereo not drawn), the concentration for a half-maximal effect (EC50) at 6 days in series [2] amounted to 4.15 µM. Besides, in series [1], the concentration for a half-maximal effect (EC50) was 0.24 µM and the EC90 amounted to 0.49 µM. Moreover, the selectivity ratio in series [3] was found to be 17.

As for `N=C(N)c1ccc2nc(CCCCCCCc3nc4ccc(C(=N)N)cc4s3)sc2c1`, the concentration giving a half-maximal response (EC50) at 6 days in series [2] was determined as 13.9 µM. Also, in series [1], the concentration for a half-maximal effect (EC50) was 0.74 µM and the EC90 amounted to 1.39 µM. Moreover, the selectivity ratio in series [3] is 18.

Turning to `C[C@]12CC[C@H]3[C@@H](CCC4=CC(=O)CC[C@@]43C)[C@@H]1CC[C@@H]2O` [TESTOSTERONE], the t1/2 in series [7] came to 6.7 min.

The values above are taken from ChEMBL document CHEMBL5365494, “Bis-6-amidino-benzothiazole Derivative that Cures Experimental Stage 1 African Trypanosomiasis with a Single Dose” (J Med Chem, 2023).
